Data on 14 compounds can be found in ChEMBL document CHEMBL4138059, “Novel bivalent securinine mimetics as topoisomerase I inhibitors” (Medchemcomm, 2017).

Calls of active or inactive are those of the source. No cut-off for these calls is given here.

The target of assay [1] is T1, Topoisomerase I (Bos taurus) (UniProt Q2HPH0).
T1 sequence (whole entry): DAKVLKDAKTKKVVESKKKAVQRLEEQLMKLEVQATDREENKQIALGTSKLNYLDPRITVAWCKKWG
The experiment in a line: Inhibition of calf thymus topoisomerase 1 assessed as suppression of relaxation of supercoiled pBR322 DNA at 100 uM incubated for 0.5 hrs by bromophenol blue and xylene cyanol FF staining based electrophoresis method. The method, boiled down:
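Calf thymus Topo I with supercoiled pBR322 DNA and 100 μM compound, 37 °C for 0.5 h. Stopped with dye solution (bromophenol blue, xylene cyanol FF, glycerol). 1% agarose, 0.66 h in 1× TAE, then 5 μg mL-1 EB staining 0.5 h and UV imaging. Inhibition judged from supercoiled DNA remaining; camptothecin as control.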

In assay [2] the target is T1, Topoisomerase I (Bos taurus). The experiment in a line: Inhibition of calf thymus topoisomerase 1 assessed as increase in nicked DNA at 10 uM using supercoiled pBR322 DNA incubated for 0.5 hrs by ethidium bromide staining based DNA-cleavage assay.
Assay [3] shares this target. The experiment in a line: Inhibition of calf thymus topoisomerase 1 assessed as increase in nicked DNA at 50 uM using supercoiled pBR322 DNA incubated for 0.5 hrs by ethidium bromide staining based DNA-cleavage assay. The method, boiled down: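 Reaction: 20 units Topo I, 0.5 μg supercoiled pBR322 DNA, 50 or 100 μM compound in 40 μL Topo I buffer, 37 °C for 0.5 h. Terminated with 1% SDS, proteinase K 0.8 mg mL-1 at 50 °C for 10 min. Electrophoresis 60 V, 25 °C, 0.5 h, EB soak 0.5 μg mL-1, second run 0.5 h. Read-out: nicked versus other band intensities, UV.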

Assay [4] deals with DNA topoisomerase I (Bos taurus). As to the kind of experiment: Induction of DNA intercalation assessed as reduction in topoisomerase 1-mediated DNA relaxation at 100 uM using supercoiled pBR322 DNA incubated for 0.5 hrs in presence of calf thymus topoisomerase 1 by electrophoresis method.
Assay [5] addresses T1, Topoisomerase I (Bos taurus). The experiment in a line: Potency index, ratio of enzyme inhibition of securinine to enzyme inhibition of test compound for inhibition of calf thymus topoisomerase 1 assessed as suppression of relaxation of supercoiled pBR322 DNA at 100 uM incubated for 0.5 hrs by bromophenol blue and xylene cyanol FF staining based electrophoresis method.
Assay [6] shares this target. The experiment in a line: Inhibition of calf thymus topoisomerase 1 assessed as reduction in topo1/DNA complex formation at 50 to 400 uM pre-incubated for 0.33 hrs before addition of supercoiled pBR322 DNA substrate by EMSA. Put shortly: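 BSA added to Topo I buffer, then four units calf thymus Topo I and compound (50, 100, 200 or 400 μM), standing 0.33 h. 0.1 μg pBR322 DNA added, 37 °C for 0.5 h. Electrophoresis at 1 V cm-1, 4 °C, 8 h on 1% gel containing EB; bands under UV.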
For orientation: Mobility shift assays separate free from complexed probe on a gel.

Consider `O=C1C=C2C=C[C@@H]3C[C@@]2(O1)[C@H]1CCCCN31`, for which the inhibition result in assay [1] was “Active”.

Take `CCCN(C(=O)CCCCC(=O)N(CCC)[C@H]1CC2=CC(=O)O[C@@]23C[C@@H]1N1CCCC[C@@H]13)[C@@H]1CC2=CC(=O)O[C@@]23C[C@@H]1N1CCCC[C@@H]13`: the inhibition result in assay [2] and in assay [3] was “inactive” in each case. In addition, the inhibition result in assay [1] is “Active”.

As to `CCCN(C(=O)c1ccccc1C(=O)N(CCC)[C@H]1CC2=CC(=O)O[C@@]23C[C@@H]1N1CCCCC13)C1CC2=CC(=O)O[C@@]23C[C@@H]1N1CCCC[C@@H]13` (single isomer, unassigned), in assay [1], the inhibition entry is “Active”. Also, the result in assay [4] was inactive.

For the compound `CCCN(C(=O)Cc1ccc(CC(=O)N(CCC)[C@H]2CC3=CC(=O)O[C@@]34C[C@@H]2N2CCCC[C@@H]24)cc1)[C@@H]1CC2=CC(=O)O[C@@]23C[C@@H]1N1CCCC[C@@H]13`, in assay [1], the inhibition result was “Active”. Also, the result in assay [4] was inactive.

For `CCCN(C(=O)c1ccccc1)[C@H]1CC2=CC(=O)O[C@@]23C[C@@H]1N1CCCC[C@@H]13`, the inhibition entry in assay [2] and in assay [3] was “inactive” throughout. In addition, the inhibition entry in assay [1] was “Active”.

Take `CCCN(C(=O)[C@H]1CCCC[C@H]1C(=O)N(CCC)[C@H]1CC2=CC(=O)O[C@@]23C[C@@H]1N1CCCC[C@@H]13)[C@@H]1CC2=CC(=O)O[C@@]23C[C@@H]1N1CCCC[C@@H]13`: the inhibition result in assay [1] was “Active”.

For `CCCN(C(=O)[C@H]1CC[C@H](C(=O)N(CCC)[C@H]2CC3=CC(=O)O[C@@]34C[C@@H]2N2CCCC[C@@H]24)CC1)[C@@H]1CC2=CC(=O)O[C@@]23C[C@@H]1N1CCCC[C@@H]13`, in assay [1], the inhibition entry is “Active”.

Regarding `CCCN(C(=O)c1ccc(C(=O)N(CCC)[C@H]2CC3=CC(=O)O[C@@]34C[C@@H]2N2CCCCC24)cc1)C1CC2=CC(=O)O[C@@]23C[C@@H]1N1CCCC[C@@H]13` (single isomer, unassigned), in assay [1], the inhibition entry is “Active”. The outcome in assay [4] was inactive.

Regarding `CCCN(C(=O)[C@H]1CCC[C@@H](C(=O)N(CCC)[C@H]2CC3=CC(=O)O[C@@]34C[C@@H]2N2CCCC[C@@H]24)C1)[C@@H]1CC2=CC(=O)O[C@@]23C[C@@H]1N1CCCC[C@@H]13`, the inhibition result in assay [2] and in assay [3] was “inactive” in each case. In addition, the inhibition entry in assay [1] was “Active”.

Take `CC[C@@]1(O)C(=O)OCc2c1cc1n(c2=O)Cc2cc3ccccc3nc2-1`: the inhibition entry in assay [2], in assay [1] and in assay [3] was “Active” in each case.

On to `CCCN(C(=O)CCCC(=O)N(CCC)[C@H]1CC2=CC(=O)O[C@@]23C[C@@H]1N1CCCC[C@@H]13)[C@@H]1CC2=CC(=O)O[C@@]23C[C@@H]1N1CCCC[C@@H]13`, for which, in assay [1], the inhibition entry is “Active”.

For `CCCN(C(=O)c1cccc(C(=O)N(CCC)[C@H]2CC3=CC(=O)O[C@@]34C[C@@H]2N2CCCCC24)c1)C1CC2=CC(=O)O[C@@]23C[C@@H]1N1CCCC[C@@H]13` (single isomer, unassigned), the inhibition entry in assay [2] and in assay [1] was “Active” each time. For the same compound, the outcome in assay [4] was inactive. The Ratio in assay [5] is 3. Also, the inhibition entry in assay [6] was “Dose-dependent effect”.

For the compound `CCCN(C(=O)Cc1cccc(CC(=O)N(CCC)[C@H]2CC3=CC(=O)O[C@@]34C[C@@H]2N2CCCCC24)c1)C1CC2=CC(=O)O[C@@]23C[C@@H]1N1CCCCC13` (single isomer, unassigned), in assay [1], the inhibition entry was “Active”. In addition, the result in assay [4] was inactive.

As for `CCCN(C(=O)Cc1ccccc1CC(=O)N(CCC)[C@H]1CC2=CC(=O)O[C@@]23C[C@@H]1N1CCCC[C@@H]13)[C@@H]1CC2=CC(=O)O[C@@]23C[C@@H]1N1CCCC[C@@H]13`, in assay [1], the inhibition result was “Active”. The result in assay [4] was inactive.
